Measurements published in ChEMBL document CHEMBL1152560, “Substituted 2-arylbenzothiazoles as kinase inhibitors: hit-to-lead optimization” (Bioorg Med Chem, 2009).

How the values were obtained:
Angiopoietin-1 receptor [1] = molecular target: T1, Angiopoietin-1 receptor (Homo sapiens, UniProt Q02763); test: Inhibition of TIE2 by microplate scintillation counting
[2] = molecular target: Platelet-derived growth factor receptor beta (Homo sapiens, UniProt P09619); test: Inhibition of PDGFRbeta by microplate scintillation counting
How it was run: (§1)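 Substrates: tetra(LRRWSLG) for Aurora A/B; poly(Ala,Glu,Lys,Tyr)6:2:5:1 for PDGFRβ; poly(Glu,Tyr)4:1 for TIE2 and VEGFR2. Stopped with 2% H3PO4.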

Aurora kinase A = molecular target: T2, Aurora kinase A (Homo sapiens, UniProt O14965); test: Inhibition of Aurora-A by microplate scintillation counting; how it was run: as §1
T2 sequence (O14965 whole entry): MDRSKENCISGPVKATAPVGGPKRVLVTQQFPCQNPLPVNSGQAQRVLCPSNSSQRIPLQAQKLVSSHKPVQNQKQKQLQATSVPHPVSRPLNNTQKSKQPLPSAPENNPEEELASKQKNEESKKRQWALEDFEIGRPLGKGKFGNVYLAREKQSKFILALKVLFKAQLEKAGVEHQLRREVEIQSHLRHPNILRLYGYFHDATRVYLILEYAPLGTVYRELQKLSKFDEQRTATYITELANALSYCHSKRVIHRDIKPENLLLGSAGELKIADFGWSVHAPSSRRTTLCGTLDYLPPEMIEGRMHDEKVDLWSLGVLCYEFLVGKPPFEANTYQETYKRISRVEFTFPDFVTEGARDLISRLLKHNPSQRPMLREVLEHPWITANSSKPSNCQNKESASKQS

Aurora kinase B = Aurora kinase B (Homo sapiens, UniProt Q96GD4); test: Inhibition of Aurora-B by microplate scintillation counting; how it was run: as §1
[3] = molecular target: Receptor tyrosine-protein kinase erbB-2 (Homo sapiens, UniProt P04626); test: Inhibition of ERBB2 by microplate scintillation counting
How it was run: (§2)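 Radiometric FlashPlate assay using recombinant kinase (10–200 ng/well) with poly(Glu,Tyr)4:1 substrate. Buffer: 60 mM HEPES-NaOH pH 7.5, 3 mM MgCl2, 3 mM MnCl2, 3 µM orthovanadate, 1.2 mM DTT, PEG 20000, 1 µM [γ-33P]-ATP. Run 80 min at 30 °C, stopped with H3PO4, and 33P incorporation counted.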

[4] = molecular target: T3, Epidermal growth factor receptor (Homo sapiens, UniProt P00533); test: Inhibition of wild type EGF-R by microplate scintillation counting
[5] = molecular target: Vascular endothelial growth factor receptor 3 (Homo sapiens, UniProt P35916); test: Inhibition of VEGFR3 by microplate scintillation counting; how it was run: as §2
[6] = molecular target: Vascular endothelial growth factor receptor 2 (Homo sapiens, UniProt P35968); test: Inhibition of VEGFR2 by microplate scintillation counting
Angiopoietin-1 receptor [7] = molecular target: T1, Angiopoietin-1 receptor; test: Inhibition of TIE2 in human HCT116 cells by cellular phosphorylation assay; assay type: cell-based, HCT-116
How it was run: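 TIE2 autophosphorylation in cells expressing the receptor. Compound was applied, cells were stimulated, then lysed with phosphoprotein levels preserved. Phosphorylation was quantified by sandwich ELISA with a receptor-specific capture antibody and anti-phosphotyrosine antibody, relative to the stimulated high control.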

[8] = molecular target: T3, Epidermal growth factor receptor; test: Inhibition of EGFR in human HCT116 cells by cellular phosphorylation assay

Sequence of Platelet-derived growth factor receptor beta (P09619 whole entry): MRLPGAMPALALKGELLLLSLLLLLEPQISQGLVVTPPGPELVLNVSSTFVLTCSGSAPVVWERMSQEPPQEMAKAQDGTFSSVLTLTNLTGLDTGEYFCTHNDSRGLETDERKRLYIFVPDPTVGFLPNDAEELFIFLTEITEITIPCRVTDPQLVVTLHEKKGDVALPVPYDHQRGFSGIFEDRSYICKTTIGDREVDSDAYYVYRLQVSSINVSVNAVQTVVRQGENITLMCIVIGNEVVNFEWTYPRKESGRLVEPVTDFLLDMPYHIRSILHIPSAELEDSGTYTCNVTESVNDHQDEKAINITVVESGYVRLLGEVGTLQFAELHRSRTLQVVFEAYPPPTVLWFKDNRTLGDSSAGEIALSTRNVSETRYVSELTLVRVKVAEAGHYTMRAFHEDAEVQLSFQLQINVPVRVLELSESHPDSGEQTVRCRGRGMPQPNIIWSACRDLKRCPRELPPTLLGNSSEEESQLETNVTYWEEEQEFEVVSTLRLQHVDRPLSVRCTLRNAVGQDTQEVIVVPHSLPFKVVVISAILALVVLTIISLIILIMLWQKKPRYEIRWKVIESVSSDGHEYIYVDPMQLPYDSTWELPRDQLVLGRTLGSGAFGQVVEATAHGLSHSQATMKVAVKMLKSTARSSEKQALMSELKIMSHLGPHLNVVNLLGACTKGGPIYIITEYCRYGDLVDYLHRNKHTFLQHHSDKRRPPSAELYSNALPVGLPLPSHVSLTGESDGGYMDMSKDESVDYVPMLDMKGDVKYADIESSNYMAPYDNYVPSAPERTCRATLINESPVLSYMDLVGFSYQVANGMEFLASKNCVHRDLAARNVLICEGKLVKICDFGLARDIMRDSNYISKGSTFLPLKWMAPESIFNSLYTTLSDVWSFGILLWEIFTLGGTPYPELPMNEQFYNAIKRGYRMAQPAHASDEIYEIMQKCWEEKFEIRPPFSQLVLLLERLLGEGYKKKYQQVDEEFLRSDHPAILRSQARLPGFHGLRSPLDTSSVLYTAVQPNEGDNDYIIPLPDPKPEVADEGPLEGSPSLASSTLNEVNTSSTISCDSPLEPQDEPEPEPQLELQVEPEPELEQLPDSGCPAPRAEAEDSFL
Sequence of Vascular endothelial growth factor receptor 3 (P35916 whole entry): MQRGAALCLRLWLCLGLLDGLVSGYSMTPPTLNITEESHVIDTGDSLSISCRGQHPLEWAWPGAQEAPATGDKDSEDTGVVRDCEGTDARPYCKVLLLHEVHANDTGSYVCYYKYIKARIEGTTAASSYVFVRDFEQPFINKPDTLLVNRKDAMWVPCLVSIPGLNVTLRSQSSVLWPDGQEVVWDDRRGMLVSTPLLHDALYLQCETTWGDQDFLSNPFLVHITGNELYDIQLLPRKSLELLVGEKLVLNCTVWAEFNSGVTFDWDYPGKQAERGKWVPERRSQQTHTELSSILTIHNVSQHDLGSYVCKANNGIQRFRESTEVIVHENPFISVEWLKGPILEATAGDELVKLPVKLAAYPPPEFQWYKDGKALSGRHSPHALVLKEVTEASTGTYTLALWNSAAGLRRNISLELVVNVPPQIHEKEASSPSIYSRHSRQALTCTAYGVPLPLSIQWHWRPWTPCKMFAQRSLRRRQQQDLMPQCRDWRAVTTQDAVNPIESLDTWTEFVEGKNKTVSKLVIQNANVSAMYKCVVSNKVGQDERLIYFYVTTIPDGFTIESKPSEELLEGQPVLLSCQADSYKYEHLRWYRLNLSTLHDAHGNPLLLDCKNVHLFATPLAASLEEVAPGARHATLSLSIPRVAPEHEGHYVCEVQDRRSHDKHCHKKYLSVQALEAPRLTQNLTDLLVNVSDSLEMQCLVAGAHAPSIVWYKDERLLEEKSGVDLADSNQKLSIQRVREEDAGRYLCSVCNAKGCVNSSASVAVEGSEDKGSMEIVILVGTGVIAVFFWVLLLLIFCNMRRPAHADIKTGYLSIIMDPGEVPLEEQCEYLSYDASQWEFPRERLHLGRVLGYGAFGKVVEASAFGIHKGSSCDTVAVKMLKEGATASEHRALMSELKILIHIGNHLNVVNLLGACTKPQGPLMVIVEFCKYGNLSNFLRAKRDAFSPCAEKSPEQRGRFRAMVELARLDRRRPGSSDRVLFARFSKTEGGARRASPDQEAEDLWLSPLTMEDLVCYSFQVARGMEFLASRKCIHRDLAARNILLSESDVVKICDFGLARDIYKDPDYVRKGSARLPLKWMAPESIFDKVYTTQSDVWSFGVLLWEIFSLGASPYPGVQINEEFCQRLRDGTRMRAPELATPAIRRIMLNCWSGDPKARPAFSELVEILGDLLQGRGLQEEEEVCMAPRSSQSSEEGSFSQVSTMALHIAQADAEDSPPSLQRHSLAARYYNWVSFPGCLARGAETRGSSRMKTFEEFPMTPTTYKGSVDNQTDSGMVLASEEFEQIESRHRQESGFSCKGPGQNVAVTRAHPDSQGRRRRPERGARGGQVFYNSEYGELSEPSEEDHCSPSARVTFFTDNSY
T3 sequence (P00533 whole entry): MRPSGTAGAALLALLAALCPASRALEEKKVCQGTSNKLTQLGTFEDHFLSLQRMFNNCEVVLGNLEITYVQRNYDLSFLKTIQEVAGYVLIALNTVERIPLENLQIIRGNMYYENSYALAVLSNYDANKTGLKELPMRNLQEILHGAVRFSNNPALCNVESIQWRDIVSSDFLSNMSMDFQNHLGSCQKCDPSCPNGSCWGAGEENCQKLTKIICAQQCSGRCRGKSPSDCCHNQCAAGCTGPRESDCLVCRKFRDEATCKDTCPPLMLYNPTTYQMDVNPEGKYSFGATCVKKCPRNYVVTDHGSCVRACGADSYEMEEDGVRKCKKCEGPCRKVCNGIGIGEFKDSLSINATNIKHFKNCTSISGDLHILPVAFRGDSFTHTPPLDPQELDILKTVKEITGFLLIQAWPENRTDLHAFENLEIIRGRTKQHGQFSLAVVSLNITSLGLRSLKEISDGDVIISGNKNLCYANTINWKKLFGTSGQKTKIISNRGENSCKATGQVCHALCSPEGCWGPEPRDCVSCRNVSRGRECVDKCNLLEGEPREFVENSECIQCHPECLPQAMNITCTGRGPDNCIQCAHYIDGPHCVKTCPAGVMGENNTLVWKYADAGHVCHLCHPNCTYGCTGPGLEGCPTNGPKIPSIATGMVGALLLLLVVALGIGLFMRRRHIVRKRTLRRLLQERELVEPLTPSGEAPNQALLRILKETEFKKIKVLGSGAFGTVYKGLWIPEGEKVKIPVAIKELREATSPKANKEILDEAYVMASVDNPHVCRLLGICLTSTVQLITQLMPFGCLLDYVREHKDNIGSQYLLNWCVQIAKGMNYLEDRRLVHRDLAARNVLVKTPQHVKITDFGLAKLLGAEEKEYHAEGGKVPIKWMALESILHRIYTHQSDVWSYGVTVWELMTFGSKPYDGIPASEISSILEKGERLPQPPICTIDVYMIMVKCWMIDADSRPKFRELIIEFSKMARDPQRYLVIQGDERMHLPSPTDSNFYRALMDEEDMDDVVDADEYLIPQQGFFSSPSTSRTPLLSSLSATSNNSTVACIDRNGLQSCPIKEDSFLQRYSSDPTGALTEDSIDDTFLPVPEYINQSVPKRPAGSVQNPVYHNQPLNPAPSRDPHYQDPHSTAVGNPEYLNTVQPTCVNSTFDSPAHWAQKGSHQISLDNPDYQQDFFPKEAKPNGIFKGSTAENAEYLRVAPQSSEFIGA
Sequence of Vascular endothelial growth factor receptor 2 (P35968 whole entry): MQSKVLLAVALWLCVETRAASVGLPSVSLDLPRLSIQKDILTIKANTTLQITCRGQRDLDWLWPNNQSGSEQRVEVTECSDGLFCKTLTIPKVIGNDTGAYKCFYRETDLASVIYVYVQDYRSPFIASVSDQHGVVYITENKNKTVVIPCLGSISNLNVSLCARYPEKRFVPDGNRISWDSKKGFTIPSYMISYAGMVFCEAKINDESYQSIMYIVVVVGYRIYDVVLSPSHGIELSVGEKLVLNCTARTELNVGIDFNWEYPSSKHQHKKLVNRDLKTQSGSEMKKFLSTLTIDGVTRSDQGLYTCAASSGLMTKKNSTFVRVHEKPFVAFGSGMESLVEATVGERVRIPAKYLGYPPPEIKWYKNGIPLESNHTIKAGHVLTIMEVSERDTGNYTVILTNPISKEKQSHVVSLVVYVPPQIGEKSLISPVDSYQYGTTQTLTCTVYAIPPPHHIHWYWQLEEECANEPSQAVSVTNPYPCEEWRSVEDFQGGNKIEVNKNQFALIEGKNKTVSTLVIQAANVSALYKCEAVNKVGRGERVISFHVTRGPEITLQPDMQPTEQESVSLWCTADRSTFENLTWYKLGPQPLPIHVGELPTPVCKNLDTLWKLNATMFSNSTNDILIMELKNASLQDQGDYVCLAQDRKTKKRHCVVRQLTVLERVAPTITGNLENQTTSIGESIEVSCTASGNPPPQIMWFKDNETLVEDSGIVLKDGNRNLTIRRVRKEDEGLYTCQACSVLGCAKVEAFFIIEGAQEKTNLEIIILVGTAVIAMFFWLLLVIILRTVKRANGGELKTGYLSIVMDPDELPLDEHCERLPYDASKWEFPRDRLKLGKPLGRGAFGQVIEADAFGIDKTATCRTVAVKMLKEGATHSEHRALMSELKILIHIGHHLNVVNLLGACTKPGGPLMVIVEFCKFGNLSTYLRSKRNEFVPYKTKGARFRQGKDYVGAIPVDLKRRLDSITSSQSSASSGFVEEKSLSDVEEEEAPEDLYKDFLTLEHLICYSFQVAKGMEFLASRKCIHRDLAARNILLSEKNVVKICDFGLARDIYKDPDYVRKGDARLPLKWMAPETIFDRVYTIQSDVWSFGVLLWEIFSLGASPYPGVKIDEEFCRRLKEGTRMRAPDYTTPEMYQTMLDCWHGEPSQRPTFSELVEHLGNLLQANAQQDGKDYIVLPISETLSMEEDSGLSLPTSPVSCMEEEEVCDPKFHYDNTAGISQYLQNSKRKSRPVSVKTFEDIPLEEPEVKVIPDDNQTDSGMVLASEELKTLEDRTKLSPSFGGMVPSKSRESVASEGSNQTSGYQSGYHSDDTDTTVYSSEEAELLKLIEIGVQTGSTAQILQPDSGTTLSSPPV

Compound	IC50 (Angiopoietin-1 receptor [1]) [nM]	IC50 [2] [nM]	IC50 (Aurora kinase A) [nM]	IC50 (Aurora kinase B) [nM]	IC50 [3] [nM]	IC50 [4] [nM]	IC50 [5] [nM]	IC50 [6] [nM]	EC50 (Angiopoietin-1 receptor [7]) [nM]	EC50 [8] [nM]
COc1cc2ncnc(Nc3ccc(-c4nc5cc(Cl)ccc5s4)cc3)c2cc1OCCCN1CCN(C)CC1	4000	9900	400	500	> 10000	> 10000	–	–	–	–
COc1cc2ncnc(Nc3ccc(-c4nc5ccccc5s4)c(F)c3)c2cc1OCCCN1CCN(C)CC1	3100	8700	200	670	> 10000	2300	–	–	–	–
COc1cc2c(Nc3ccc(-c4nc5ccccc5s4)c(C)c3)ncnc2cc1OCCCN1CCN(C)CC1	68	7900	230	260	–	–	1500	350	–	–
COc1cc2ncnc(Nc3ccc(-c4nc5ccccc5s4)c(Cl)c3)c2cc1OCCCN1CCN(C)CC1	510	7700	690	4800	180	44	–	–	–	–
COc1cc2c(N(C)c3ccc(-c4nc5ccccc5s4)c(OC)c3)ncnc2cc1OCCCN1CCN(C)CC1	> 10000	> 10000	3300	8000	–	–	> 10000	> 10000	–	–
COc1cc2ncnc(Nc3ccc(-c4nc5ccccc5s4)cc3C)c2cc1OCCCN1CCN(C)CC1	350	> 10000	9400	> 10000	5900	1400	–	–	–	–
COc1cc2c(Nc3ccc(-c4nc5ccccc5s4)cc3O)ncnc2cc1OCCCN1CCN(C)CC1	230	> 10000	230	270	3600	350	4500	280	–	–
COc1cc(-c2nc3ccccc3s2)ccc1Nc1ncnc2cc(OCCCN3CCN(C)CC3)c(OC)cc12	330	5100	65	90	> 10000	> 10000	1700	3300	> 10000	> 10000
COc1cc2c(Nc3ccc(-c4nc5cc(Cl)ccc5s4)cc3)ncnc2cc1OCCCN1CCN(C)CC1	510	> 10000	24	62	> 10000	> 10000	1300	610	> 10000	> 10000
COc1cc2ncnc(Nc3ccc(-c4nc5cc(C(F)(F)F)ccc5s4)cc3)c2cc1OCCCN1CCN(C)CC1	> 10000	> 10000	1200	2100	> 10000	> 10000	–	–	–	–
COc1cc2c(Nc3ccc(-c4nc5ccccc5s4)c(F)c3)ncnc2cc1OCCCN1CCN(C)CC1	9	2100	9	27	300	430	210	44	> 10000	> 10000
COc1cc2ncnc(Nc3ccc(-c4nc5ccccc5s4)cc3O)c2cc1OC	–	–	> 10000	4200	–	2200	–	6900	–	–
COc1cc2c(Nc3ccc(-c4nc5ccc(Cl)cc5s4)cc3)ncnc2cc1OCCCN1CCN(C)CC1	410	8000	54	64	2300	260	9300	2500	–	–
COc1cc2c(Nc3ccc(-c4nc5ccccc5s4)cc3)ncnc2cc1OCCCN1CCN(C)CC1	54	1400	14	60	100	46	69	12	–	–
COc1cc2c(Nc3ccc(-c4nc5ccc(F)cc5s4)cc3)ncnc2cc1OCCCN1CCN(C)CC1	235	3400	26	41	6950	730	865	335	> 10000	> 10000
COc1cc2ncnc(Nc3ccc(-c4nc5ccccc5s4)cc3F)c2cc1OCCCN1CCN(C)CC1	360	10000	390	410	> 10000	4500	–	–	–	–
COc1cc2ncnc(Nc3ccc(-c4nc5ccccc5s4)cc3)c2cc1OCCCN1CCN(C)CC1	–	3800	110	510	2200	–	–	–	–	–
COc1cc2ncnc(Nc3ccc(-c4nc5ccccc5s4)cc3O)c2cc1OCCCN1CCN(C)CC1	880	> 10000	800	800	2300	230	–	–	–	–
COc1cc(-c2nc3ccccc3s2)ccc1Nc1ncnc2cc(OC)c(OC)cc12	–	–	> 10000	> 10000	–	63	–	> 10000	–	–
COc1cc2c(Nc3ccc(-c4nc5ccccc5s4)c(Cl)c3)ncnc2cc1OCCCN1CCN(C)CC1	37	3600	27	78	38	–	470	120	10000	–
COc1cc(-c2nc3ccccc3s2)ccc1Nc1ncnc2cc(OC)c(OCCCN3CCN(C)CC3)cc12	6100	> 10000	1300	1900	> 10000	> 10000	–	–	–	–
COc1cc2c(Nc3ccc(-c4nc5ccccc5s4)cc3C)ncnc2cc1OCCCN1CCN(C)CC1	38	6700	340	440	490	–	340	–	–	–
COc1cc2c(Nc3ccc(-c4nc5ccccc5s4)cc3OC(F)(F)F)ncnc2cc1OCCCN1CCN(C)CC1	590	9100	290	520	> 10000	> 10000	> 10000	> 10000	–	–
COc1cc2ncnc(Nc3ccc(-c4nc5ccccc5s4)cc3)c2cc1OC	–	–	–	–	–	–	–	6300	–	–
COc1cc2ncnc(Nc3ccc(-c4nc5ccccc5s4)c(O)c3)c2cc1OCCCN1CCN(C)CC1	5300	10000	300	640	> 10000	3300	–	–	–	–
COc1cc2c(Nc3ccc(-c4nc5ccc(Cl)cc5s4)cc3F)ncnc2cc1OCCCN1CCN(C)CC1	615	9200	85	90	> 10000	6200	3000	2250	–	–
COc1ccc2nc(-c3ccc(Nc4ncnc5cc(OCCCN6CCN(C)CC6)c(OC)cc45)cc3)sc2c1	390	> 10000	62	48	130	200	1900	690	–	–
COc1cc2ncnc(Nc3ccc(-c4nc5ccccc5s4)c(OC)c3)c2cc1OCCCN1CCN(C)CC1	1400	3800	1600	> 10000	47	15	–	–	–	–
